The source of these data is PubChem BioAssay.

Activity calls are given as the source filed them.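 How the source made its calls, unless noted: active means compounds giving at least 50% inhibition in the cell-based MKP-3 phosphatase rescue imaging test; inactive means the rest.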

Test [1] can be described thus: inhibitors of TNFa-induced NFkB p65 translocation, primary screen, imaging, HUVEC, MLSMR starter and 10KST1 sets (AID 438;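 active means inhibition above 20% together with a positive visual image hit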;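 further: compound added about 3h40 before a 20 min TNFalpha stimulation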;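 on inhibition: signal is the nuclear over cytoplasmic p65 intensity ratio per well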). As to conditions: HUVEC TNFa-induced p65 nuclear translocation; cell count: measured here: nuclei count (cytotoxicity indicator), at 2.08 µM; inhibition: at 2 µM, stronger effect = higher value, 0% TNFa-plus-vehicle, 100% no-TNFa wells.
Test [2] can be described thus: inhibitors of E-selectin induction by TNFa, primary screen, imaging, HUVEC, immunofluorescence, MLSMR starter and 10KST1 sets (AID 487;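 active means visually confirmed hit in the image check and inhibition above 20%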;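 on inhibition: signal is fraction of cell area covered by stained E-selectin grains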;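 on nuclei count: 100% = median nuclei count of all wells on the same plate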). As to conditions: HUVEC TNFalpha-induced E-selectin immunofluorescence imaging, at 2 µM; inhibition: stronger effect = higher value; nuclei count: measured here: cell number, toxicity.
Test [3] is described as follows: DUSP6 inhibitors restoring Erk phosphorylation by chemical complementation, primary imaging in DUSP6-transfected HeLa (AID 609).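 On inhibition: phospho-Erk level distribution per well compared with pooled transfected vehicle control wells.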 The settings on record: HeLa MKP-3 transfected, phospho-Erk imaging KS statistic, at 10 µM, cells stimulated with TPA for 15 min.
Test [4] has as its target Dual specificity protein phosphatase 6 (Homo sapiens) (UniProt Q16828). The description is as above. The settings on record: HeLa MKP-3 transfected, phospho-Erk imaging KS statistic; at 10 µM; stronger effect = higher value; cells stimulated with TPA for 15 min.
Test [5] addresses Voltage-gated potassium channel subunit beta-2 (Rattus norvegicus) (UniProt P62483). Description: KvBeta enzyme negative modulators, primary screen, biochemical, NADPH fluorescence (AID 622;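 active means fluorescence slope higher than the sample average by over 3 SD, cut at about -0.22 in these data, passing the limit was not always enough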;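 further: slope of raw intensity against log time taken from 70 to 1610 s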). As to conditions: recombinant KvBeta, 4-cyanobenzaldehyde reduction, at 10 µM, stronger effect = higher value.
For test [6] the target is unchanged. Kind of test: KvBeta positive modulators, primary screen, biochemical, NADPH fluorescence (AID 623;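 active means NADPH fluorescence slope more negative than the mean of all samples by about 3 SD, 99.7% confidence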;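 further: fluorescence intensity change per second fitted from 20 to 320 s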). As to conditions: Recombinant KvBeta, NADPH fluorescence decrease slope, 10 min; at 10 µM; stronger effect = lower value.
Test [7] addresses Muscarinic acetylcholine receptor M4 (Homo sapiens) (UniProt P08173). Kind of test: compounds altering M4/GIRK thallium flux, either direction, primary screen, M4 allosteric agonist project, cell-based, HEK293 M4/GIRK, BTC-AM (AID 625;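 active means fluorescence slope after compound addition differing from the mean of all tested samples at 99.7% confidence, mostly higher but some lower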;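 further: thallium influx through GIRK channels coupled to M4 in HEK293 cells with BTC-AM dye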). The settings on record: at 10 µM, actives lie on both sides. Summed up: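 Material: HEK293 cells with M4 receptor and GIRK channels; Times: cells overnight at 37 °C, BTC-AM loading 1 h, reads 2 min total; Technique: kinetic BTC-AM fluorescence sampled at 1 Hz, 10 s pre-addition baseline; Read-out basis: slope over 15–24 s of trace normalized to starting intensity; Controls: carbachol positive, DMSO negative.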

The nature of test [8]: inhibitors of larval lipid processing in zebrafish, primary screen, whole organism, PED6 fluorescence, gall bladder and intestine (AID 686;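 active means a full or partial loss of lipid-probe fluorescence in the fish gall bladder, intestine or both, judged by eye; inactive means no fluorescence loss, or compound toxic to the fish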;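 further: larvae 5 to 7 days old with five fish per well; signal comes from phospholipase A2 cleavage of quenched PED6 carried via bile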). The settings on record: Zebrafish larvae PED6 lipid processing, fluorescence scoring; screened at 20 µM (by protocol). In a few lines:
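Incubation: overnight exposure of larvae to compound plus PED6 / Test system: live zebrafish larvae aged 5-7 days, whole organism / Amount: 5 larvae per well / Read-out basis: visual per-well fluorescence inhibition score / Signal: visual fluorescence microscopy scoring of gall bladder, gut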

Test [9] in a line: inhibitors of Chlamydomonas gravitaxis, primary screen, whole organism, Chlamydomonas reinhardtii, WT vs cilia-less mutant, absorbance, 96-well (AID 463189;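 active means inhibition at or above 50% relative to wild type and mutant plate controls; inactive means inhibition below 50%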;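 further: 0% = wild type cc124 cells in DMSO and 100% = ciliumless bld1 mutant cells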). As to conditions: OD600 absorbance, 2 days, at 10 µM, stronger effect = higher value.
The mark [10] stands for this setting: measured here: cell density z-score.
The mark [11] stands for this setting: measured here: nuclear c-Myc green intensity z-score.
Setting [12] is: measured here: nuclear pErk red intensity z-score, stronger effect = higher value.

Voltage-gated potassium channel subunit beta-2 (Rattus norvegicus), sequence (P62483 whole entry, looked up): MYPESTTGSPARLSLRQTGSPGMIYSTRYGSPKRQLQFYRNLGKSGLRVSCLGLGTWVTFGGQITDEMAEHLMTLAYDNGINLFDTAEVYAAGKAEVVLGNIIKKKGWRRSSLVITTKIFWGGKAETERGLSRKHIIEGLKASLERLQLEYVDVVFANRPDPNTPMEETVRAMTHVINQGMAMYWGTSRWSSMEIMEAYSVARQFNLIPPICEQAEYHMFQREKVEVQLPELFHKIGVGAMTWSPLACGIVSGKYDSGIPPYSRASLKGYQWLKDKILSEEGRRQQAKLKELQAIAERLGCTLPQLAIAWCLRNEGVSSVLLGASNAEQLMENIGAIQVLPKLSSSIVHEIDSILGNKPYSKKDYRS
Dual specificity protein phosphatase 6 (Homo sapiens), sequence (Q16828 whole entry, looked up): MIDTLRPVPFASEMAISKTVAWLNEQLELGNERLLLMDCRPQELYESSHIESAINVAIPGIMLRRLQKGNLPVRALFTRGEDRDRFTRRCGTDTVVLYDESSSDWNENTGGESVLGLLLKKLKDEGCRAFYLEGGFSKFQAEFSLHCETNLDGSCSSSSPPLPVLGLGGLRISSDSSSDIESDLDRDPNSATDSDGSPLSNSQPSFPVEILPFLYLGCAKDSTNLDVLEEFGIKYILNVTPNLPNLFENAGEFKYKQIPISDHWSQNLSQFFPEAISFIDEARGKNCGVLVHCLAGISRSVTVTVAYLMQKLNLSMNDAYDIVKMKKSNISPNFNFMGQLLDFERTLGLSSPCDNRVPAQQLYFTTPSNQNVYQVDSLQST
Muscarinic acetylcholine receptor M4 (Homo sapiens), sequence (P08173 whole entry, looked up): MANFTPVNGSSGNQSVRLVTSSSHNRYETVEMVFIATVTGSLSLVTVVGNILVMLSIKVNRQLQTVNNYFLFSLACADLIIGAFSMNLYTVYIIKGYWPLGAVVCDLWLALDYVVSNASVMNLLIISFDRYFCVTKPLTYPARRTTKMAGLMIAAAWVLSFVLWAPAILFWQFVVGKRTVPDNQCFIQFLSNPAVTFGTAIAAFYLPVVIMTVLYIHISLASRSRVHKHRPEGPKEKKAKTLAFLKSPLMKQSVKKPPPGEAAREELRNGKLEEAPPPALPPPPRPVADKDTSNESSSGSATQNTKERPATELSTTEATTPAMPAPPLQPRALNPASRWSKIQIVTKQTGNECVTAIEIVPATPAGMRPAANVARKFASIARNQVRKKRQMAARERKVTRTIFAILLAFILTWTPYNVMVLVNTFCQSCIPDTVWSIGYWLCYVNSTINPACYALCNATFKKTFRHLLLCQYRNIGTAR

As to `Cc1ccc(-n2ncc3c(N4CCCC4)ncnc32)c(C)c1`, the cell count in test [1] is 615. The inhibition in test [1] is -13.7% (inactive); in test [2], 4.8% (inactive); in test [4] it was -2.59% (inactive); in test [9], 147% (active). Besides, the nuclei count in test [2] stood at 158%. Also, the z-score was 0.427 in test [3] (setting [10]), -1.76 in test [3] (setting [11]) and -0.345 in test [3] (setting [12]). The figures for the fluorescence slope in test [5] and in test [7] were -0.327 (inactive) and 0.00689 (inactive), respectively. In test [6], the NADPH fluorescence slope was -4.9e-06 (inactive). Moreover, the outcome in test [8] was inactive.

For the molecule `N#Cc1c2c(c(-c3ccco3)[nH]c1=O)CCCC2`, in test [1], the cell count amounted to 576. Further, the inhibition was -5% (inactive) in test [1], -60.2% (inactive) in test [2], -5.81% (inactive) in test [4] and 17% (inactive) in [9]. Besides, the nuclei count in test [2] is 152%. In addition, the z-score is -0.652 in test [3] (setting [10]), 0.857 in test [3] (setting [11]) and 0.409 in test [3] (setting [12]). For the same molecule, the figures for the fluorescence slope in test [5] and in test [7] were -0.435 (inactive) and 0.00432 (inactive), respectively. Moreover, in [6], the NADPH fluorescence slope is -0.000117 (inactive). Also, the molecule was called inactive in [8].

In the case of `CCCCCNc1nc(N2CCCC2)c2c(c1C#N)CCN(C)C2`, the cell count in [1] was found to be 596. Further, the inhibition was 8.1% (inactive) in test [1], -52.3% (inactive) in test [2], -9.53% (inactive) in test [4] and 165% (active) in test [9]. The same molecule returned a nuclei count in test [2] of 146%. Also, the values for the z-score in test [3] (setting [10]), in test [3] (setting [11]) and in test [3] (setting [12]) were -0.626, 0.142 and -0.491, respectively. Also, the fluorescence slope in test [5] is -0.446 (inactive); in [7], 0.0037 (inactive). Further, the NADPH fluorescence slope in [6] was -8.3e-05 (inactive). In test [8], the molecule was called inactive.

`CCCC1CC(=O)OC1(C)C(=O)CSc1n[nH]c(-c2ccccc2)n1` (stereo unspecified): the cell count in [1] came out at 686. Besides, the inhibition in [1] is -3.7% (inactive); in test [2], -35.6% (inactive); in [4] it was -9.66% (inactive); in test [9], -3.69% (inactive). In test [2], the nuclei count is 142%. Besides, the values for the z-score in test [3] (setting [10]), in test [3] (setting [11]) and in test [3] (setting [12]) were 0.882, 0.0839 and -0.223, respectively. In addition, the fluorescence slope in test [5] is -0.472 (inactive); in test [7], 0.00594 (inactive). Moreover, the NADPH fluorescence slope in test [6] is -1.5e-05 (inactive). Also, the outcome in test [8] is “active; no signal in intestine only”.

Turning to `Cc1ccc(-n2ncc3c(NCCCN4CCCC4=O)ncnc32)c(C)c1`, the cell count in test [1] was determined as 563. Moreover, the inhibition in test [1] was -12.5% (inactive); in test [2] it was -40.1% (inactive); in test [4], 13.4% (inactive); in [9], 0.102% (inactive). The molecule also showed a nuclei count in [2] of 134%. The z-score in test [3] (setting [10]) is 0.612; in [3] (setting [11]) it was -0.125; in test [3] (setting [12]) it was -2.3. Moreover, the fluorescence slope in test [5] is -0.358 (inactive); in test [7] it was 0.00773 (inactive). The NADPH fluorescence slope in test [6] was 1.3e-05 (inactive). The call in [8] was inactive.

On to `Cc1ccc(N(CN2C(=O)C3CC=CCC3C2=O)C(=O)c2ccco2)cc1Cl` (stereo unspecified), for which the cell count in [1] is 419. Moreover, the inhibition in test [1] was -4.5% (inactive); in test [2], 32.8% (inactive); in test [4], -7.28% (inactive); in test [9], 30.1% (inactive). The molecule further gave a nuclei count in test [2] of 102%. Also, the z-score in test [3] (setting [10]) is 0.823; in test [3] (setting [11]), -0.172; in [3] (setting [12]), 0.302. Besides, the fluorescence slope is -0.453 (inactive) in test [5] and 0.00483 (inactive) in test [7]. Also, in test [6], the NADPH fluorescence slope is -1.3e-05 (inactive). Further, in test [8], the molecule was classed as inactive.

As to `Cc1nn(CC(=O)N2CCOCC2)c(=O)c2ccccc12`, in [1], the cell count is 584. The inhibition was -9.1% (inactive) in test [1], -72.8% (inactive) in test [2], 12.8% (inactive) in test [4] and -9.34% (inactive) in [9]. In addition, the nuclei count in [2] came to 135%. Moreover, the results for the z-score in test [3] (setting [10]), in [3] (setting [11]) and in test [3] (setting [12]) were 1.52, -1.31 and 0.975, respectively. In addition, the values for the fluorescence slope in test [5] and in [7] were -0.524 (inactive) and 0.00441 (inactive), respectively. Moreover, the NADPH fluorescence slope in test [6] was -0.000146 (inactive). Further, the call in test [8] was inactive.
